# A selection: hits, their analogues and other compounds. The true share with any hit is near 1.9%.
# Yeast superoxide: caloric restriction mimetics inhibiting age-related superoxide in yeast; hit rate 0.18% among 330,000; superoxide response (% of plate mean), % at 10 µM; S. cerevisiae aged cells, superoxide DHE fluorescence; hits give low values; AID 2690;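 active means superoxide response under a set limit, about three screen SD below normal, cut at about 65% in these data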;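 further: yeast aged for seven days with compound at 30 °C before DHE staining; 100% = average MFI of all compound-treated wells on the plate with controls excluded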
# MIN6 prolif: inducers of beta-cell replication in MIN6 cells | MIN6 cells proliferation, ATPlite luminescence, 48 h; cells starved in 0.2% serum; 100% = growth in 10% serum | proliferation, % at 10 µM | hit rate 0.29% among 330,000;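 active means compounds whose signal lies at least 3.5 SD above the mean of all wells on their plate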;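 further: 0% = DMSO-treated cells in low-serum medium and 100% = 10% serum control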
# Rce1 inhib: yeast Ras-converting enzyme inhibition; calls only; hit rate 0.27% among 290,000; yeast membranes, quenched prenylated peptide cleavage fluorescence;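 active means fall in fluorescence gain of 50% or more versus controls, with final raw signal at or below 3038400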;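 further: plate controls were neutral control wells for no effect and wells lacking membranes for full effect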
# UCH37 inh: human UCH37 deubiquitinating enzyme inhibition; AID 588478; Q9Y5K5; hit rate 0.33% among 330,000; purified proteasome/UCH37, Ub-AMC cleavage fluorescence; inhibition, % (test concentration not listed);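 active means mean inhibition over replicate wells above about 20%, limit read from the data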;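 further: 0% = compound-free wells with enzyme and 100% = wells lacking proteasome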
#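 Signal – fluorescence, ex 355 nm, em 460 nm · System – Proteasome-bound UCH37 · Input – 0.15 nM proteasome as dispensed · Timing – 30 min preincubation with enzyme, 25 min cleavage at room temperature · Read-out basis – percent inhibition of cleavage signal versus uninhibited and no-proteasome wells · Medium – Tris-HCl pH 7.4 with ATP-MgCl2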
# PG9 Ab binder: binds the HIV-1 gp120 antibody PG9 | inhibition, % at 6.7 µM | hit rate 0.43% among 360,000 | TR-FRET gp120-PG9 antibody binding; in the data active means inhibition above about 8.5%
# Rev-erbA mod: modulators of human Rev-erb alpha DNA binding. hit rate 0.79% among 370,000. activity, % at 10 µM. Rev-erbα–FITC-DNA binding, fluorescence polarization, 90 min. P20393;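 active means activity above about 14%, limit read from the data; passing the limit was not always enough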;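 further: 0% = DMSO wells with 35 nM protein and 100% = DMSO wells with 750 nM protein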
# Target sequence (P20393 whole entry, looked up): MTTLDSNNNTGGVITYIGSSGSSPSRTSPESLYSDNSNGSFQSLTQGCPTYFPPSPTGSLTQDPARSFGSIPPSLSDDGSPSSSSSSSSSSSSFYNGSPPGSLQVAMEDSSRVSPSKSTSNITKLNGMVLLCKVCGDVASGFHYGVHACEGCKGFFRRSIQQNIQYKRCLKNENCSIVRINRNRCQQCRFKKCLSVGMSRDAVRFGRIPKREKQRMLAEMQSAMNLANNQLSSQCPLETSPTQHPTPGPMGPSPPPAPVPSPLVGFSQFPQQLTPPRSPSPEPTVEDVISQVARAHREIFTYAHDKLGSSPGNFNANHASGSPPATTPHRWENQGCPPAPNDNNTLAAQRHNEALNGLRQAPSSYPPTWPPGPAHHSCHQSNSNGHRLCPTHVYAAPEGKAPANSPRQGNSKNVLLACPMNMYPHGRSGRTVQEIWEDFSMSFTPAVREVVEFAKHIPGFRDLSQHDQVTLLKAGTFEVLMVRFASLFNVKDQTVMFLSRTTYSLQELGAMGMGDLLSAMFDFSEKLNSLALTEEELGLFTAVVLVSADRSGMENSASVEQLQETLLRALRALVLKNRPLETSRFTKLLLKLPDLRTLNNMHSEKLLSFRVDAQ
# NR1D1 mod conf: confirmation of modulators of human Rev-erb alpha DNA binding. shares compounds with Rev-erbA mod. activation, % at 25 µM. AID 1259319. hit rate 61% among 3,000. Rev-erb alpha FITC-DNA binding, fluorescence polarization, 90 min;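 active means activation at or above a set limit, or at least 3 SD above the negative control mean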;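 further: 0% = 35 nM protein with DMSO and 100% = 750 nM protein high control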
# RORg DNA counter: counter-screen for Rev-erb alpha modulators: RORgamma DNA binding. purified RORgamma protein-FITC-DNA binding, fluorescence polarization. AID 1259320. IC50, µM. shares compounds with Rev-erbA mod. hit rate 8% among 910;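 active means Compounds whose fitted half-maximal concentration for disrupting protein-DNA binding is below 10 micromolar; the record names Rev-erb in its text, so the target is in doubt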
# The depositor's hits bear a star; i = inactive; x = no result given.
SMILES,Yeast superoxide,MIN6 prolif,Rce1 inhib,UCH37 inh,PG9 Ab binder,Rev-erbA mod,NR1D1 mod conf,others
O=C(CCSc1ccc(Cl)cc1)NC1CCCCC1,97.1,0.5,i,6.4,1.9,-3.8,x,
O=Cc1ccc2ccc3cccnc3c2n1,102.9,-4.1,i,-0.1,-1.0,-1.1,x,
COC(=O)c1cc(COc2ccc3c(c2)oc(=O)c2ccccc23)c(C)o1,90.2,-1.8,i,-20.3,1.6,28.9*,23.6*,
O=C1COc2ccc(C(=O)CSc3nnc(Cc4ccccc4)o3)cc2N1,104.2,-0.7,i,3.7,5.7,17.7*,20.7*,
Cc1ccc(C)c(NC(=O)CN(C)C(=O)c2ccc(-c3cccc(C(F)(F)F)c3)o2)c1,105.6,-2.7,i,x,6.0,21.9*,22.8*,
CCN(CC)S(=O)(=O)c1ccc(C(=O)OCCN2C(=O)c3cccc4c(N5CCOCC5)ccc(c34)C2=O)cc1,103.6,0.0,i,-10.7,1.1,278.0*,217.2*,RORg DNA counter=>40
CC(=O)Nc1ccc(-c2nnc(SCC(=O)Nc3ccc4c(c3)oc3ccccc34)n2C)cc1,96.1,-4.7,i,1.8,1.2,-0.9,x,
CC(/C=C/c1ccccc1)=NNc1ccccc1[N+](=O)[O-],x,x,x,1.9,x,x,x,
COc1ccc(NC(=O)CSc2nc(N)c(C#N)cc2C#N)cc1,103.1,-1.4,i,1.5,1.6,61.5*,65.2*,RORg DNA counter=>40
CCOC(=O)CSc1nc(-c2ccc3c(c2)OCO3)ccc1C#N,100.9,-3.4,i,-54.7,1.6,19.6*,17.4*,
CCOc1cc(C=NNC(=O)c2cccs2)ccc1OC(=O)N1CCOCC1,x,x,x,5.2,x,x,x,
Cn1c(SCC(=O)Nc2cccc(F)c2)nnc1-c1cc2ccccc2o1,88.4,-2.8,i,0.5,2.1,75.3*,102.3*,RORg DNA counter=>40
COc1ccc(Br)cc1C=Nn1nnnc1N,x,x,x,-5.1,x,x,x,
COc1ccc(C=NNC(=O)c2ccccc2O)cc1CSc1ccccn1,x,x,x,-7.6,x,x,x,
Fc1ccc(COc2ccc(C=Nn3cnnc3)cc2)cc1,x,x,x,4.2,x,x,x,
NC(=O)C1(N2CCCCC2)CCN(C(=S)Nc2ccc(F)c(Cl)c2)CC1,93.4,0.8,i,4.8,-2.2,13.3*,-6.0,
Cc1cc(C)c(C#N)c(SCCS(=O)(=O)c2ccc(C(C)(C)C)cc2)n1,102.9,-0.8,i,1.5,-1.5,23.9*,11.9,
COc1ccc2c(-c3ccccc3)cc(SC(C)C(N)=O)nc2c1 (stereo not given),91.8,-2.4,i,-5.6,0.7,19.1*,18.3*,
COc1ccccc1C(=O)NCC(=O)OCC(=O)Nc1cccc(S(=O)(=O)N(C)C)c1,96.2,-0.5,i,0.8,-2.7,3.7,x,
CCCCCn1c(SCC(=O)c2ccccc2)nc2cc(C(=O)NCc3ccco3)ccc2c1=O,x,x,x,1.3,1.2,-2.6,x,
CN(C)/C=N/C1=C(C#N)C(c2cccs2)c2ccc3ccccc3c2O1 (stereo not given),x,x,x,x,-1.2,172.8*,117.2*,RORg DNA counter=>40
COC(=O)Cn1c(C)c(/C=C/c2cc[n+](C)cc2)c2ccccc21,99.5,-0.5,i,16.4,-9.6,154.1*,113.7*,RORg DNA counter=>40
CC1(N2CCCCC2)CC2(O)C(=NO)CCCC2=[N+]1[O-] (stereo not given),x,x,x,0.1,x,x,x,
Cc1ccc(-c2c(C#N)c(N)nc3c2CCCCC3)cc1,94.6,-1.0,i,-79.9,0.2,31.2*,19.8*,
COc1ccccc1C=NNC(=O)CSc1ccc2ccccc2n1,x,x,x,1.4,x,x,x,
SMILES,Yeast superoxide,MIN6 prolif,Rce1 inhib,UCH37 inh,PG9 Ab binder,Rev-erbA mod,NR1D1 mod conf,others
Cc1cc2cc3c(cc2nc1SCC(=O)Nc1ccccc1)CCC3,112.2,-1.7,i,-0.8,-0.9,33.2*,15.4,
Cc1sc(NC(=O)Cc2ccc3c(c2)OCO3)nc1-c1ccc2c(c1)CCN2C(=O)c1ccccc1F,96.8,-1.4,i,4.0,-1.3,44.6*,53.5*,
CC(=O)NCCNc1nc2c(-c3cccc(C)c3)nnn2c2ccccc12,97.8,2.8,i,-20.0,3.6,0.9,x,
CN1C(=O)c2cc(NC(=O)Nc3ccccc3)ccc2OC[C@H]2O[C@@H](CC(=O)NC3CCC3)CC[C@@H]21,x,x,x,x,x,49.5*,29.2*,RORg DNA counter=>40
CC(=O)Nc1ccc(S(=O)(=O)Nc2ccc(Nc3ccccc3)cc2)cc1,98.1,-2.6,i,1.1,-1.5,-1.6,x,
Cn1cc(C2=C(c3ccc(Cl)cc3Cl)C(=O)NC2=O)c2ccccc21,94.4,-0.4,i,5.2,-2.1,36.2*,20.1*,
COc1ccc(C(=O)NN=c2oc3ccccc3cc2C(=O)NCc2ccccc2)cc1,x,x,x,0.9,x,x,x,
CC1=NOC2(C1)C(=NO)CCCC2=NO (stereo not given),x,x,x,4.3,x,x,x,
Cc1cc(C(=O)NN=Cc2ccc([N+](=O)[O-])s2)n[nH]1,x,x,x,12.5,x,x,x,
CCOc1ccc(-c2nnn(CC(=O)Nc3cc(OC)ccc3OC)n2)cc1OCC,124.9,0.8,i,-0.5,-1.9,0.4,x,
COc1ccccc1-c1ccc2c(c1)C(C)(Cc1ccccc1C#N)C(=O)N2 (stereo not given),x,x,x,x,0.2,47.8*,41.6*,RORg DNA counter=>40
O=C(Nc1ccccn1)c1sc2cccc(F)c2c1Cl,105.4,-6.2,i,-9.7,1.2,25.4*,9.4,
COc1ccc(-c2cc3ncc(C(C)=O)c(C)n3n2)cc1,108.7,-2.5,i,-128.2,0.1,36.0*,12.8,
COc1cccc(C(=O)NCC(=O)NN=Cc2cn[nH]c2-c2ccccc2)c1,x,x,x,1.1,x,x,x,
O=C(COc1ccccc1[N+](=O)[O-])NN=Cc1cccs1,x,x,x,5.6,x,x,x,
N#CC(=NNc1ccccc1[N+](=O)[O-])C(N)=S,x,x,x,2.7,x,x,x,
Cc1ccc2c(c1)sc(=NC(=O)C1CC1)n2C,96.1,-3.4,i,5.9,3.1,-2.0,x,
COc1ccc(CCCC(=O)NN=Cc2cccc(OC)c2O)cc1C,x,x,x,0.0,x,x,x,
CCN1C(=O)c2cccc3c(N)ccc(c23)C1=O,102.8,2.1,i,x,-8.0,240.0*,245.9*,RORg DNA counter=5.26*
Cc1cc(NC(=O)CSc2nc(-c3ccccc3Cl)nc3c2c(=O)n(C)c(=O)n3C)no1,89.6,1.1,i,1.6,1.3,28.0*,6.8,
Fc1ccc(-c2nc3c(Cl)cc(C(F)(F)F)cn3c2Cl)cc1,90.5,-4.3,i,-4.5,1.4,34.9*,19.4*,

# Source: PubChem
